Experimental data: ChEMBL document CHEMBL1121966, “(2R*,3S*)-1-[125I]Iodo-2,3-bis(4-hydroxyphenyl)pentane ([125I]iodonorhexestrol) and (2R*,3S*)-1-[77Br]Bromo-2,3-bis(4-hydroxyphenyl)pentane ([77Br]bromonorhexestrol), two gamma-emitting estrogens that show receptor-mediated uptake by target tissues in vivo” (1982)

Legend:
Type in all cases: functional
[1] = Kidney/blood distribution ratio was determined in immature female rats at 3h
Summary of the method: (§1)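 Dual-label study in immature 25-day female Sprague-Dawley rats (ca. 50 g). Each received 2 μCi [77Br]bromo tracer (≤1.25 pmol/dose) and 2 μCi 16α-[125I]iodoestradiol (2 pmol/dose) by tail or jugular vein, in ethanol diluted with saline/rat serum 1:1. Rats were killed at 3 or 6 h; blood and 11 tissues were weighed and counted. Five rats per time point; mean ± SD.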

Rattus norvegicus [2] = species: Rattus norvegicus; experiment: Percent injected dose per gram blood at 3h; summary of the method: as §1
[3] = Liver/blood distribution ratio was determined in immature female rats at 1 hr with unlabeled estradiol
Summary of the method: (§2)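 Immature (25-day, ca. 50 g) Sprague-Dawley female rats received an iv injection (jugular or tail vein) of HPLC-purified tracer in ethanol plus 0.9% NaCl/rat serum 1:1. Doses were 2 μCi [125I]iodo tracer (≤15 pmol), or 2 μCi [77Br]bromo tracer (≤1.25 pmol) with 2 μCi 16α-[125I]iodoestradiol. Animals were killed at 1 h; blood and tissues were weighed and γ-counted. Blocking: coinjected unlabeled estradiol, 9 μg (iodo) or 18 μg (bromo). Mean ± SD.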

Rattus norvegicus [4] = species: Rattus norvegicus; experiment: % compound injected per gram uterus at 6 hr
[5] = Uterus/blood distribution of compound was measured in immature female rats at 1 hr with unlabeled estradiol
Summary of the method: (§3)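 Same iv biodistribution in immature female rats, killed at 1 h, with unlabeled estradiol coinjected to block receptor uptake: 9 μg with [125I]iodonorhexestrol (3 rats), 18 μg with the [77Br]bromonorhexestrol/16α-[125I]iodoestradiol pair (5 rats). Tissue and blood radioactivity were counted as % injected dose/g and tissue-to-blood ratio.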

[6] = Muscle/blood distribution ratio was determined in immature female rats at 3h; summary of the method: as §1
Rattus norvegicus [7] = species: Rattus norvegicus; experiment: Percent injected dose per gram liver at 1 hr with unlabeled estradiol; summary of the method: as §3
[8] = Ovary/blood distribution ratio was determined in immature female rats at 1 hr; summary of the method: as §2
[9] = Tissue/blood distribution ratio was measured in immature female rats at 6 hr
Summary of the method: (§4)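 Immature (25 day) female Sprague-Dawley rats (ca. 50 g) were dosed iv (jugular or tail vein) in ethanol plus 0.9% NaCl/rat serum (1:1). Doses were 2 μCi of [125I]iodonorhexestrol (≤15 pmol/dose), or 2 μCi each of [77Br]bromonorhexestrol (≤1.25 pmol/dose) and 16α-[125I]iodoestradiol (2 pmol/dose). Rats were killed at 1, 3 or 6 h; blood and tissues were weighed and γ-counted. Thyroid weight assumed 0.005 g/100 g body weight. Mean ± SD.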

[10] = Thyroid/blood distribution ratio was determined in immature female rats at 3h; summary of the method: as §4
Rattus norvegicus [11] = species: Rattus norvegicus; experiment: Percent injected dose per gram Muscle at 3h; summary of the method: as §1
Rattus norvegicus [12] = species: Rattus norvegicus; experiment: Solvolytic stability was measured relative to p-hydroxyphenethyl bromide
Summary of the method: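 Solvolysis rates were measured in 40% ethanol-water at 50 °C, buffered to pH 7. Values are 1/k_rel = (k_compound/k_p-hydroxyphenylethyl bromide)^-1.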

[13] = Percent injected dose per gram liver at 6 hr; summary of the method: as §4
Rattus norvegicus [14] = species: Rattus norvegicus; experiment: Percent injected dose per gram liver at 3h; summary of the method: as §4
[15] = Thyroid/blood distribution ratio was determined in immature female rats at 6 hr; summary of the method: as §4
[16] = Uterus/blood distribution ratio was measured in immature female rats at 6 hr; summary of the method: as §4
[17] = Spleen/blood distribution ratio was determined immature female rats at 6 hr; summary of the method: as §4
Rattus norvegicus [18] = species: Rattus norvegicus; experiment: Percent injected dose per gram lung at 6 hr; summary of the method: as §4
Rattus norvegicus [19] = species: Rattus norvegicus; experiment: Percent injected dose per gram spleen at 3h; summary of the method: as §4
[20] = Lung/blood distribution ratio was determined in immature female rats at 3h; summary of the method: as §1
[21] = Esophagus/blood distribution ratio was determined in immature female rats at 1 hr with unlabeled estradiol; summary of the method: as §2
Rattus norvegicus [22] = species: Rattus norvegicus; experiment: Percent injected dose per gram Ovaries at 1 hr with unlabeled estradiol; summary of the method: as §2
[23] = Muscle/blood distribution ratio was determined in immature female rats at 1 hr; summary of the method: as §2
[24] = Ovary/blood distribution ratio was determined in immature female rats at 1 hr with unlabeled estradiol; summary of the method: as §2
[25] = Ovary/blood distribution ratio was determined in immature female rats at 6 hr; summary of the method: as §1
[26] = Liver/blood distribution ratio was determined in immature female rats at 6 hr; summary of the method: as §1
[27] = Thyroid/blood distribution ratio was determined in immature female rats at 1 hr with unlabeled estradiol; summary of the method: as §3

With CC[C@H](c1ccc(O)cc1)[C@@H](CBr)c1ccc(O)cc1 as the compound, how does the Ratio [1] read?
The Ratio was 0.76.

What about the Injected dose (Rattus norvegicus [2]) of the same compound?
The Injected dose was 1.24%.

And the Ratio [3]?
The Ratio was 1.51.

And the Injected (Rattus norvegicus [4])?
The Injected was 3.19.

What about the Ratio [5] of the same compound?
Its Ratio is 0.98.

And the Ratio [6]?
The Ratio was 0.29.

And the Injected dose (Rattus norvegicus [7])?
The Injected dose was 1.46%.

What about the Ratio [8] of the same compound?
The Ratio was 1.98.

And the Ratio [9]?
Its Ratio is 1.

What about the Ratio [10] of the same compound?
The Ratio was 0.08.

What about the Injected dose (Rattus norvegicus [11]) of the same compound?
The Injected dose was 0.37%.

And the 1/krel (Rattus norvegicus [12])?
The 1/krel was 1.17.

And the Injected dose [13]?
Its Injected dose is 0.93%.

And the Injected dose (Rattus norvegicus [14])?
Its Injected dose is 1.05%.

And the Ratio [15]?
Its Ratio is 0.13.

What about the Ratio [16] of the same compound?
The Ratio was 2.51.

What about the Ratio [17] of the same compound?
Its Ratio is 0.55.

And the Injected dose (Rattus norvegicus [18])?
The Injected dose was 1.02%.

And the Injected dose (Rattus norvegicus [19])?
Its Injected dose is 0.6%.

And the Ratio [20]?
Its Ratio is 0.68.

And the Ratio [21]?
The Ratio was 0.59.

What about the Injected dose (Rattus norvegicus [22]) of the same compound?
The Injected dose was 0.72%.

What about the Ratio [23] of the same compound?
Its Ratio is 0.48.

What about the Ratio [24] of the same compound?
The Ratio was 0.74.

What about the Ratio [25] of the same compound?
Its Ratio is 1.41.

And the Ratio [26]?
Its Ratio is 0.69.

What about the Ratio [27] of the same compound?
The Ratio was 0.25.
